Measurements: PMC3586205 (European journal of pharmacology, 2012)
Entries after “also recorded” stand apart in the source; their conditions may differ. Where two headings read alike, the source gives them in different places.

Columns and labels:
[1] = target: T1, human cannabinoid CB1 receptor (Homo sapiens, UniProt P21554); details: cited from earlier work
[2] = target: T2, human cannabinoid CB2 receptor (Homo sapiens, UniProt P34972); details: read-out: CB2 Ki (± SEM), displacement of [3H]CP55,940, cited from earlier work
food intake in mice [3] = details: ref Wiley et al., cited from earlier work; for dose (as low as) that suppressed eating: same food intake protocol, 2005
[4] = test system: spontaneous activity in mice; details: cited from earlier work; for SA ED50 (95% confidence limits): i.v.
[5] = test system: tail flick latency in mice; details: cited from earlier work; for %MPE tail flick (maximum effect): 30 mg/kg i.v.; for %MPE tail flick ED50 (95% confidence limits): i.v.; for %MPE, maximum possible antinociceptive effect in tail flick (maximum effect): 10 mg/kg i.v.
[6] = test system: rectal temperature in mice; details: cited from earlier work; for RT (maximum effect): 30 mg/kg i.v.; for RT ED50 (95% confidence limits): i.v.
[7] = test system: cannabinoid agonist-like effects in mice; details: cited from earlier work; for profile in test battery: ref Wiley et al. (2011); for % of maximal cannabinoid agonist-like activity in each of the four tests: ref Wiley et al. (2012)
food intake in mice [8] = experiment: Feeding behavior: 1-h food intake after 24-h food deprivation; assay type: in vivo; details: for decrease in feeding compared to vehicle: 60 min pre-session, significant; for dose that significantly decreased feeding: i.p.
ring immobility in mice = details: cited from earlier work
[9] = target: T1, human cannabinoid CB1 receptor; experiment: Cannabinoid CB1 receptor radioligand binding, displacement of [3H]CP55,940
[10] = target: T2, human cannabinoid CB2 receptor; experiment: Cannabinoid CB2 receptor radioligand binding, displacement of [3H]CP55,940
Method in brief: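 CHO cells stably expressing human CB2 receptor; membranes made in 50 mM Tris-HCl, 3 mM MgCl2, 1 mM EGTA, pH 7.4. Membrane (10 μg protein) incubated with 1 nM [3H]CP55,940 and varying test compound in 50 mM Tris-HCl pH 7.4, 3 mM MgCl2, 0.2 mM EGTA, 0.5% BSA, 60 min at 30 °C. Non-specific binding was taken with 1 μM unlabeled CP55,940. Bound and free were separated by GF/B filtration with cold Tris-BSA washes, then counted by liquid scintillation.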

[11] = read-out: CB1 Ki (± SEM), displacement of [3H]CP55,940, ref Wiley et al. (2012)
[12] = read-out: CB1 Ki (± SEM), displacement of [3H]CP55,940, ref Wiley et al. (2011)
[13] = 3 mg/kg i.v., ref Wiley et al. (2012)
[14] = read-out: CB1 receptor binding affinity Ki, ref Wiley et al., 2005
[15] = 10 mg/kg i.v., stim=stimulation, ref Wiley et al. (2012)
[16] = 10 mg/kg i.v., ref Wiley et al. (2012)
[17] = present study and H.A. Navarro, personal communication
[18] = 30 mg/kg i.v., ref Wiley et al. (2001)

T1 sequence (P21554 whole entry): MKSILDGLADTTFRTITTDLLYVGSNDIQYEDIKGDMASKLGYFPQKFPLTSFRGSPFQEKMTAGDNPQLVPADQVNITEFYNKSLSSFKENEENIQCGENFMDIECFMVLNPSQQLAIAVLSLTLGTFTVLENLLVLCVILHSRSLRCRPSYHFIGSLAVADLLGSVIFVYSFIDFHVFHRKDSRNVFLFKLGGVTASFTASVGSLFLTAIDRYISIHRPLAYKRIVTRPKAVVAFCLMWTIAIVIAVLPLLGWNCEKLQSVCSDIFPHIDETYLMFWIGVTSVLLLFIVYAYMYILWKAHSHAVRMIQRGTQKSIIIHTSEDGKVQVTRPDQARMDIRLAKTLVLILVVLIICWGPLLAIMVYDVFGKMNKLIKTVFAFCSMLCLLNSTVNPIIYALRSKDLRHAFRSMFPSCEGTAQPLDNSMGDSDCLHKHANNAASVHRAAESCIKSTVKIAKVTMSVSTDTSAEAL
T2 sequence (P34972 whole entry): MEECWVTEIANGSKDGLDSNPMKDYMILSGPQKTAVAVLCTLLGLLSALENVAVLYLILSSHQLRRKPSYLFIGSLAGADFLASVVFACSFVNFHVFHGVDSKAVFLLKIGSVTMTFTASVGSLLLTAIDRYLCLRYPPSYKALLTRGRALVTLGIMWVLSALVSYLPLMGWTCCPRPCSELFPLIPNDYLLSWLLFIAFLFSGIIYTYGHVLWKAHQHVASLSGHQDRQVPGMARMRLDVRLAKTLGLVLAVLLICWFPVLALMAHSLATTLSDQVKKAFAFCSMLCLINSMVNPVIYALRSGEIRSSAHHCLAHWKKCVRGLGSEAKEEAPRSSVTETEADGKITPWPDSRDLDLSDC

## CC1=CCC2C(C1)c1c(O)cc(CC#CCCCNS(C)(=O)=O)cc1OC2(C)C (stereo not shown) [Compound O-2050, 3-(6′-methane-sulfamidohex-2-yne)-Δ^8-tetrahydrocannabinol]
[1]; read-out: CB1 Ki (± SEM)
  Ki: 2.5 nM
[2]; ref Wiley et al. (2011)
  Ki: 0.2 nM
Food intake in mice [3]; same procedure, 2011
  effect on food intake: decrease food intake
[4]; 30 mg/kg i.v., ref Wiley et al. (2011)
  SA, % inhibition of activity of vehicle control group (maximum effect): 69% (30)
[5]; ref Wiley et al. (2011)
  %MPE tail flick (maximum effect): inactive (30)
[6]; ref Wiley et al. (2011)
  RT (maximum effect): inactive (30)
[7]
  profile in test battery: did not affect responses in the in vivo test battery

## N-allyl carboxamide analog [Compound O-4373]
Food intake in mice [8]; 30 mg/kg i.p.
  decrease in feeding compared to vehicle: 73%
[1]; [11]
  Ki: 147 nM
[2]; ref Wiley et al. (2012)
  Ki: 1700 nM
[4]; ref Wiley et al. (2012)
  SA ED50 (95% confidence limits): 2.3 (1.0–5.2) mg/kg
[6]; ref Wiley et al. (2012)
  RT ED50 (95% confidence limits): 2.9 (2.1–5.0) mg/kg
Ring immobility in mice; i.v., ref Wiley et al. (2012)
  RI ED50 (95% confidence limits): 4.2 (2.5–7.0) mg/kg

## CCS(=O)(=O)NCCCCC(C)(C)c1cc(O)c2c(c1)OC(C)(C)[C@@H]1CC=C(C)C[C@@H]21 [Compound O-2113, N-{5-[(6aR,10aR)-1-hydroxy-6,6,9-tri-methyl-6a,7,10,10a-tetrahydro-6H-benzo[c]chromen-3-yl]-5-methylhexyl}ethanesulfonamide]
Food intake in mice [8]; 30 mg/kg i.p.
  decrease in feeding compared to vehicle: 97%
Food intake in mice [8]
  dose that significantly decreased feeding: 30 mg/kg
[1]; [12]
  Ki: 1.7 nM
[2]; ref Wiley et al. (2011)
  Ki: 0.08 nM
[4]; ref Wiley et al. (2011)
  SA ED50 (95% confidence limits): 0.4 (0.1–1.8) mg/kg
[5]; ref Wiley et al. (2011)
  %MPE tail flick ED50 (95% confidence limits): 0.3 (0.1–1) mg/kg
[6]; ref Wiley et al. (2011)
  RT ED50 (95% confidence limits): 1.4 (0.3–4.6) mg/kg
[7]
  profile in test battery: exhibit agonist-like in vivo effects

## 3-bromopropyl carboxamide analog [Compound O-2154]
Food intake in mice [8]; 56 mg/kg i.p.
  decrease in feeding compared to vehicle: 60%
[1]; [11]
  Ki: 38 nM
[2]; ref Wiley et al. (2012)
  Ki: 731 nM
[4]; [13]
  SA, % inhibition of activity of vehicle control group (single dose): 70% (3)
[5]; [13]
  %MPE in tail flick (single dose): 50% (3)
Ring immobility in mice; [13]
  RI, % time immobile (single dose): 35% (3)
[7]; 3 mg/kg
  % of maximal cannabinoid agonist-like activity in each of the four tests: at least 50%

## Cc1c(C(=O)NN2CCCCC2)nn(-c2ccc(Cl)cc2Cl)c1-c1ccc(CCCCCN=[N+]=[N-])cc1 [Compound O-3257, 5-(4-(5-azidopentyl)phenyl)-1-(2,4-dichlorophenyl)-4-methyl-N-(piperidin-1-yl)-1H-pyrazole-3-carboxamide, reference compound]
[1]; [14]
  Ki: 2.2 nM
Food intake in mice [3]
  dose (as low as) that suppressed eating: 1 mg/kg

## CC1=CC[C@@H]2[C@@H](C1)c1ccc(CC#CCCCC(=O)NCCc3ccc(S(N)(=O)=O)cc3)cc1OC2(C)C [Compound O-1720]
[9]; read-out: CB1 Ki (± SEM), displacement of [3H]CP55,940
  Ki: 921 nM
[10]; read-out: CB2 Ki (± SEM), displacement of [3H]CP55,940
  Ki: 787 nM
Food intake in mice [8]; 100 mg/kg i.p.
  decrease in feeding compared to vehicle: 24%
Food intake in mice [8]
  dose that significantly decreased feeding: 100 mg/kg

## 3-cyanopropyl carboxamide analog [Compound O-2155]
Food intake in mice [8]; 30 mg/kg i.p.
  decrease in feeding compared to vehicle: 55%
[1]; [11]
  Ki: 222 nM
[2]; ref Wiley et al. (2012)
  Ki: 1850 nM
[4]; [15]
  SA, % inhibition of activity of vehicle control group (maximum effect): 86% (10)
[5]; ref Wiley et al. (2012)
  %MPE, maximum possible antinociceptive effect in tail flick (maximum effect): 89% (10)
Ring immobility in mice; [16]
  RI, % time immobile on elevated ring (maximum effect): 47% (10)
[7]; 10 mg/kg
  % of maximal cannabinoid agonist-like activity in each of the four tests: at least 50%

## Cc1c(C(=O)NN2CCCCC2)nn(-c2ccc(Cl)cc2Cl)c1-c1ccc(CCCCC[N+](=O)[O-])cc1 [Compound O-3259, 1-(2,4-dichlor-ophenyl)-4-methyl-5-(4-(5-nitropentyl)phenyl)–N-(piperidin-1-yl)-1H-pyrazole-3-carboxamide, reference compound]
[1]; [14]
  Ki: 1.2 nM
Food intake in mice [3]
  dose (as low as) that suppressed eating: 1 mg/kg

## Cc1c(C(=O)NN2CCCCC2)nn(-c2ccc(Cl)cc2Cl)c1-c1ccc(Cl)cc1 [Rimonabant, reference compound]
Food intake in mice [8]; 1 mg/kg i.p.
  decrease in feeding compared to vehicle: 47%
Food intake in mice [8]; 10 mg/kg i.p.
  decrease in feeding compared to vehicle: 41%
[4]; [15]
  SA, % inhibition of activity of vehicle control group (maximum effect): stim (10)
[5]; ref Wiley et al. (2012)
  %MPE, maximum possible antinociceptive effect in tail flick (maximum effect): inactive (10)
[6]; [16]
  RT, change in rectal temperature compared to pre-drug (maximum effect): inactive (10)

## CCS(=O)(=O)NCCCC#CCc1cc(O)c2c(c1)OC(C)(C)[C@@H]1CC=C(C)C[C@@H]21 [Compound O-1991, N-{6-[(6aR,10aR)-1-hydroxy-6,6,9-trimethyl-6a,7,10,10a-tetrahydro-6H-benzo[c]chromen-3-yl]hex-4-yn-1-yl}ethane-sulfonamide]
Food intake in mice [8]; 56 mg/kg i.p.
  decrease in feeding compared to vehicle: 79%
Food intake in mice [8]
  dose that significantly decreased feeding: 56 mg/kg
[1]; [12]
  Ki: 30 nM
[2]; ref Wiley et al. (2011)
  Ki: 1.4 nM
[4]; ref Wiley et al. (2011)
  SA ED50 (95% confidence limits): 2 (1–3) mg/kg
[5]; ref Wiley et al. (2011)
  %MPE tail flick ED50 (95% confidence limits): 0.9 (0.6–1.4) mg/kg
[6]; ref Wiley et al. (2011)
  RT ED50 (95% confidence limits): 0.8 (0.4–1.6) mg/kg
[7]
  profile in test battery: exhibit agonist-like in vivo effects

## Cc1c(C(=O)NCC2CCC(CNS(C)(=O)=O)CC2)nn(-c2ccc(Cl)cc2Cl)c1-c1ccc(Cl)cc1 (stereo not shown) [13226–70, 5-(4-chlorophenyl)-1-(2,4-dichlorophenyl)–N-{[4-(methanesulfonamido-methyl)cyclohexyl]methyl}-4-methyl-1H-pyrazole-3-carboxamide]
Food intake in mice [8]; doses up to 30 mg/kg i.p.
  effect on food intake: failed to alter food intake

## Hemopressin [reference compound]
[9]; [17]
  displacement of [3H]CP55,940 from CB1 receptors: failed to displace
[10]; [17]
  displacement of [3H]CP55,940 from CB2 receptors: failed to displace
Food intake in mice [8]; doses up to 3 mg/kg i.p.
  effect on food intake: did not affect food intake; also recorded: did not affect feeding

## O=C(NN1CCCCC1)c1nn(-c2ccc(Cl)cc2Cl)c2cc(Br)ccc12 [Compound O-1654, 6-bromo-1-(2,4-dichlorophenyl)–N-(piperidin-1-yl)-1H-indazole-3-carboxamide]
[9]
  Ki: 881 nM
[10]
  Ki: 1190 nM
Food intake in mice [8]; doses up to 100 mg/kg i.p.
  effect on food intake: did not affect food intake

## CCCCC(C)c1ccc(-c2c(C)c(C(=O)NN3CCCCC3)nn2-c2ccc(Cl)cc2Cl)cc1 (stereo not shown) [Compound O-1690, 1-(2,4-dichlorophenyl)-5-[4-(hexan-2-yl)phenyl]-4-methyl-N-(piperidin-1-yl)-1H-pyrazole-3-carboxamide]
Food intake in mice [8]; doses up to 30 mg/kg i.p.
  effect on food intake: did not alter food intake
[1]; read-out: CB1 Ki (± SEM), displacement of [3H]CP55,940, ref Wiley et al. (2001)
  Ki: 2.6 nM
[4]; [18]
  SA (maximum effect): inactive (30)
[5]; ref Wiley et al. (2001)
  %MPE tail flick (maximum effect): inactive (30)
[6]; ref Wiley et al. (2001)
  RT (maximum effect): inactive (30)
Ring immobility in mice; [18]
  RI (maximum effect): inactive (30)
[7]; ref Wiley et al., 2001
  activity in test battery when tested alone: inactive
